# What was measured:
# [1] = system: HSC-2; assay: Cytotoxicity against human HSC2 cells by MTT assay; format: functional, cell-based
# Method in brief: (§1)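 Cells were grown in DMEM with 10% heat-inactivated FBS and penicillin/streptomycin under humidified 5% CO2. HPC came from premolar pulp explants and were used at passages 5–10. Cells were trypsinized, seeded at 6 × 10^3 to 1.2 × 10^4, incubated 24 h, washed with PBS, then exposed to compound for 24 h. MTT (0.2 mg/mL, 4 h) was added, cells were lysed in DMSO, and A540 was read. LD50 was taken from the dose-response curve.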
# [2] = Cytotoxicity against human HPC by MTT assay; method in brief: as §1
Compound,IC50 [1] [µg/mL],IC50 [2] [µg/mL]
COc1cc(O)c(C(C)=O)c(O)c1-c1c(C)cc(O)c2c1C(=O)c1cccc(O)c1C2=O,25,57
COc1cc(O[C@@H]2O[C@H](CO)[C@@H](O)[C@H](O)[C@H]2O)c(-c2c(C)cc(O)c3c2C(=O)c2cccc(O)c2C3=O)c(O)c1C(C)=O [BULBINELONESIDE A],36,> 120
CC(=O)c1c(O)cc(O[C@@H]2OC[C@@H](O)[C@H](O)[C@H]2O)c(-c2c(C)cc(O)c3c2C(=O)c2cccc(O)c2C3=O)c1O [BULBINELONESIDE B],56,> 120
CC(=O)c1c(O[C@@H]2OC[C@@H](O)[C@H](O)[C@H]2O)cc(O)c(-c2c(C)cc(O)c3c2C(=O)c2cccc(O)c2C3=O)c1O [BULBINELONESIDE C],> 120,> 120
CC(=O)c1c(O[C@@H]2O[C@H](CO)[C@@H](O)[C@H](O)[C@H]2O)cc(O)c(-c2c(C)cc(O)c3c2C(=O)c2cccc(O)c2C3=O)c1O [BULBINELONESIDE D],> 120,> 120
CC(=O)c1c(O[C@@H]2OC[C@@H](O)[C@H](O[C@@H]3O[C@H](CO)[C@@H](O)[C@H](O)[C@H]3O)[C@H]2O)cc(O)c(-c2c(C)cc(O)c3c2C(=O)c2cccc(O)c2C3=O)c1O [BULBINELONESIDE E],> 120,> 120
COc1cc([C@@H]2c3cc4c(cc3[C@@H](O[C@@H]3O[C@@H]5CO[C@@H](C)O[C@H]5[C@H](O)[C@H]3O)[C@H]3COC(=O)[C@H]23)OCO4)cc(OC)c1O [ETOPOSIDE],24,> 120
COc1cc(O)c(-c2c(C)cc(O)c3c2C(=O)c2cccc(O)c2C3=O)c(O)c1C(C)=O [KNIPHOLONE],33,> 120

# Reference: ChEMBL document CHEMBL1146547, “Bulbinelonesides A-E, phenylanthraquinone glycosides from the roots of Bulbinella floribunda” (J Nat Prod, 2003)
